Experiments:
[1] = test system: IGROV-1 cells; experiment: Antibody recruitment / binding on cells, flow cytometry; assay type: cell-based, human
[2] = test system: IGROV-1 cells; experiment: Mouse IgG recruitment and NK cell activation; assay type: cell-based, human; details: Fc-ARM2 10 nM, mouse IgG 100 nM; flow cytometry n = 4; ADCC 16 h n = 3; Fig. S11
[3] = test system: IGROV-1 cells; experiment: ADCC assay; assay type: cell-based, human
[4] = test system: A549 lung cancer cells (FR-α−); experiment: ADCC assay; assay type: cell-based, human; details: Fc-ARM2 + anti-CD20, 16 h, E/T 1-8, n = 3, Fig. S7
[5] = test system: KHYG-1/CD16a-158V NK cells co-cultured with IGROV-1 cells; experiment: IFN-γ secretion from NK cells, ELISA; assay type: cell-based, human
[6] = test system: IGROV-1 cells (FR-α+); experiment: Antibody recruitment to cancer cells, fluorescence microscopy; assay type: cell-based, human; details: Fc-ARM2 100 nM
[7] = test system: KHYG-1/CD16a-158V cells co-cultured with IGROV-1 cells; experiment: CD107a mobilization assay, flow cytometry; assay type: cell-based, human; details: Fc-ARM2 10 nM + anti-CD20 100 nM, 6 h, E/T = 1
In short: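 Human NK line KHYG-1 expressing CD16a-158V co-cultured 6 h with FR-α+ IGROV-1 ovarian adenocarcinoma cells (E/T 1) with the indicated reagents. Surface CD107a on NK cells read by flow cytometry. Mean ± SEM; two experimental repeats; one-way ANOVA with Tukey's multiple comparison test.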

[8] = test system: IGROV-1 cells; details: IGROV-1 cells (EGFR/FR-α double positive); cited from earlier work
[9] = test system: folate receptor-a (FR-α); details: cited from earlier work

SMILES: CC(C)C[C@@H]1NC(=O)[C@H](Cc2c[nH]cn2)NC(=O)[C@H](Cc2c[nH]c3ccccc23)NC(=O)[C@H](C)NC(=O)[C@@H]2CSSC[C@H](NC(=O)[C@H](Cc3c[nH]c4ccccc34)NC(=O)[C@H](C(C)C)NC(=O)[C@H](CC(C)C)NC(=O)[C@H](CCC(=O)O)NC(=O)CNC1=O)C(=O)N[C@@H]([C@@H](C)O)C(=O)N[C@H](C(N)=O)CSSC[C@H](NC(=O)CCOCCOCCOCCOCCOCCOCCNC(=O)CC[C@H](NC(=O)c1ccc(NCc3cnc4nc(N)[nH]c(=O)c4n3)cc1)C(=O)O)C(=O)N[C@@H](CC(=O)O)C(=O)N2 [Fc-ARM2]
- Amount of recruited IgG-FITC (MFI) ([1]; 10 nM Fc-ARM, increasing IgG-FITC, n = 3, Fig. 2E): recruited a higher amount of IgG-FITC compared with Fc-ARM1
- Recruitment of mouse IgG and ADCC [2]: did not work with mouse IgG
- ADCC (% cytotoxicity) with recruited anti-CD20 ([3]; Fc-ARM 10 nM + anti-CD20 100 nM, 16 h, E/T 1-8, LDH assay, n = 3): showed clear target cell killing
- ADCC with increasing concentration of anti-CD20 ([3]; Fc-ARM 10 nM, E/T = 8, 16 h, n = 3, Fig. 4C): induced ADCC more effectively
- ADCC (% cytotoxicity) with excess FA ([3]; Fc-ARM2 10 nM + anti-CD20 100 nM + FA (1 μM), 16 h): eliminated by excess FA
- ADCC with Fc fragment of anti-CD20 ([3]; Fc-ARM2 + Fc fragment of anti-CD20 mAb, n = 3, Fig. 4D): induced cytotoxicity upon recruitment by Fc-ARM2
- ADCC (% cytotoxicity) after 6, 8 and 16 h co-culture ([3]; Fc-ARM + anti-CD20, E/T = 4, Fig. 4B): showed higher cytotoxicity compared with Fc-ARM1 + anti-CD20
- ADCC against A549 cells [4]: ADCC was not induced
- IFN-γ secretion from NK cells ([5]; Fc-ARM2 + anti-CD20, E/T = 8, ELISA of supernatant, Fig. 3B): secretion of interferon-γ (IFN-γ)
- IFN-γ secretion from NK cells after 16 h ([5]; Fc-ARM + anti-CD20, E/T = 4, 16 h, Fig. S8): induced a higher amount of IFN-γ secretion
- Recruitment of Fc-fluorescein (Fc-fluo) to cells ([6]; Fc-fluo 500 nM): recruited the papain-digested Fc fragment of IgG1
- Recruitment of IgG-FITC to cells ([6]; IgG-FITC 500 nM, 30 min, 4 °C): successfully recruited FITC-labeled human IgG (IgG-FITC) to IGROV-1 cells
- Recruitment of IgG-FITC to cells with excess FA ([6]; IgG-FITC 500 nM, FA 100 µM as competitor): diminished IgG-derived fluorescence
- Surface mobilization of CD107a on NK cells [7]: surface mobilization of CD107a

SMILES: CC(C)C[C@@H]1NC(=O)[C@H](Cc2c[nH]cn2)NC(=O)[C@H](Cc2c[nH]c3ccccc23)NC(=O)[C@H](C)NC(=O)[C@@H](NC(=O)[C@H](CC(=O)O)NC(=O)CCOCCOCCOCCOCCOCCOCCNC(=O)CC[C@H](NC(=O)c2ccc(NCc3cnc4nc(N)[nH]c(=O)c4n3)cc2)C(=O)O)CSSC[C@@H](C(=O)N[C@H](C(N)=O)[C@@H](C)O)NC(=O)[C@H](Cc2c[nH]c3ccccc23)NC(=O)[C@H](C(C)C)NC(=O)[C@H](CC(C)C)NC(=O)[C@H](CCC(=O)O)NC(=O)CNC1=O [Fc-ARM1]
- Effect on ADCC activity of anti-EGFR mAb [8]: inhibited the ADCC activity
- Change in MFI of fluorescein-labeled anti-EGFR mAb on cells ([1]; 10 nM Fc-ARM1 added, Fig. S9A): about a six-fold increase in MFI
- ADCC (% cytotoxicity) after 4 h co-culture ([3]; Fc-ARM + anti-CD20, 4 h, E/T 1-8, n = 3, Fig. 4A): did not show detectable cytotoxicity

SMILES: Nc1nc(=O)c2nc(CNc3ccc(C(=O)N[C@@H](CCC(=O)O)C(=O)O)cc3)cnc2[nH]1 [FA, folic acid]
- Affinity to FR-α [9]: sub-nanomolar

Source: paper PMC8157400 (Chemical Science, 2020)
